The source of these data is ChEMBL document CHEMBL3593200, “NO-donor thiacarbocyanines as multifunctional agents for Alzheimer's disease” (Bioorg Med Chem, 2015).

Active and inactive are the calls of the source. The calls are words filed in the database; no cut-off is given here.

For orientation: IC50 means the midpoint of a concentration-inhibition curve. One may read the inhibition as the change of the read-out against control, counted positive when it falls.

For data set [1], the target named is T1, Amyloid-beta precursor protein (Homo sapiens, UniProt P05067). Put plainly: Inhibition of Amyloid beta (1 to 40) (unknown origin) aggregation assessed as amount of fibrils formation after 2 hrs by thioflavin T based spectrofluorimetric method. In outline:
(§1)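 Aβ40 pretreated in HFIP to remove preaggregates, then 30 μM peptide incubated 2 h at room temperature with inhibitor in PBS pH 7.4 (2% HFIP, 5% DMSO). ThT (3 μM, in 50 mM phosphate pH 6.0) fluorescence read at ex 450/em 486 nm. Inhibition = 100 − [(Fi−Fb)/F0×100]. IC50 from 5–7 concentrations in triplicate, ≥3 independent experiments, nonlinear regression; weaker compounds given as % inhibition ± SE at 100 μM.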

The nature of data set [2]: Cytotoxicity against human hCMEC/D3 cells at 10 to 20 uM after 18 hrs by lactate dehydrogenase assay. It is filed as cell-based. The settings on record: hcmec/d3, 18 h.
Data set [3] can be described thus: Cytotoxicity against human hCMEC/D3 cells up to 1 uM after 18 hrs by lactate dehydrogenase assay. It is filed as cell-based. The settings on record: hcmec/d3, 18 h.
The target of data set [4] is Soluble guanylate cyclase (Homo sapiens) (UniProt Q02153+O75343+P33402+Q02108). Put plainly: Activation of sGC in human hCMEC/D3 cells assessed as production of cGMP per million cells using [3H]-cGMP after 1 hr by liquid scintillation counting. The settings on record: CMEC/D3. It is filed as cell-based. In outline:
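hCMEC/D3 cells (1×10^6, collagen-coated wells, supplemented EBM-2, 37°C, 5% CO2) switched to Hepes-Ca2+ buffer pH 7.4 with 1 mM IBMX. Exposed 1 h at 37°C to 0.1, 1, 5 or 10 μM; SNP 1 mM as reference NO donor. Ethanol-permeabilized, residue taken up in Tris-EDTA pH 8. cGMP quantified by [3H]-cGMP competitive radioimmunoassay with scintillation counting against a [3H]-cGMP titration curve; expressed as pmol/10^6 cells. Mean ± SEM, one-way ANOVA.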

Data set [5] addresses T1, Amyloid-beta precursor protein. Put plainly: Inhibition of Amyloid beta (1 to 42) (unknown origin) aggregation assessed as amount of fibrils formation after 5 days by thioflavin T based spectrofluorimetric method.
In data set [6] the target is Microtubule-associated protein tau (Homo sapiens) (UniProt P10636). Put plainly: Inhibition of wild type human recombinant tau 2N4R aggregation assessed as reduction of formation rate and number of aggregates at 1 uM after 48 hrs using Congo Red staining. In outline: (§2)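 Recombinant human tau 2N4R, expressed in E. coli BL21(DE3), used at 8 μM with 300 μg/mL heparin in 35 mM MES pH 7.4, 1 mM DTT at 37°C, alone or with compound at 1 μM (final). Aliquots taken at 2 and 5 days, stained with Congo Red and examined under polarized light; also negatively stained with uranyl acetate for EM at 30,000 magnification.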
Sequence of Microtubule-associated protein tau (Homo sapiens) (P10636 whole entry): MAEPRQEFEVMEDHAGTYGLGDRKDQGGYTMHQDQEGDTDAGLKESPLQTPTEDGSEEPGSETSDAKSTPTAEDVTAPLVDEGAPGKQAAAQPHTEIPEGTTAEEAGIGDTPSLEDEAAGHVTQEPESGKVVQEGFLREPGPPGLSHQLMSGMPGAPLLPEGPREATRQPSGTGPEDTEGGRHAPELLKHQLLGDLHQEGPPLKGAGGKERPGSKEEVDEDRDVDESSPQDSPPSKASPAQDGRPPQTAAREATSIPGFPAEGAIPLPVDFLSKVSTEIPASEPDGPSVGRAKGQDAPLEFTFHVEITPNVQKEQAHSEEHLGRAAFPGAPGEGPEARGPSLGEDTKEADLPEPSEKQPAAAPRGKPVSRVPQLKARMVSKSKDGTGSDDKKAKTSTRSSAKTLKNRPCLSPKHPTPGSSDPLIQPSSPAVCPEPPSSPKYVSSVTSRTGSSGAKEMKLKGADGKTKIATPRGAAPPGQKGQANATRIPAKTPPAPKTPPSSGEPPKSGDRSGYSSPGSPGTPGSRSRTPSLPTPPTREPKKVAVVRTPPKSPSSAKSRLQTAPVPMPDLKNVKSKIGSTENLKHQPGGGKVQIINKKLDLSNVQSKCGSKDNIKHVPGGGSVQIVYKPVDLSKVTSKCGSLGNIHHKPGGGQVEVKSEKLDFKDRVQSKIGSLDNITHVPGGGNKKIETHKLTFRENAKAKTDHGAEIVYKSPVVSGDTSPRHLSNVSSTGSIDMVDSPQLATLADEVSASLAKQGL

In the next data set the test system is Brain. Put plainly: Synaptic plasticity activity in hippocampal brain slices of C57BL/6 mouse assessed as protection against amyloid beta (1 to 42)-induced long-term potentiation inhibition after 20 mins. It is filed as functional. More on the design: scale not given: the % may be the effect or the level left. In outline: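 Hippocampal slices (400 μm) from 30-day-old male C57BL/6 mice, recovered at 32°C in ACSF. Oligomerized Aβ42 (final 200 nM) was mixed with compound (final 2 μM), pre-incubated 30 min, then perfused 20 min before HFS. Schaffer collateral stimulation; CA1 fEPSP peak amplitude recorded 60 min post-HFS. LTP taken as mean over 55–60 min as % of baseline. Mean ± SEM, unpaired t-test.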

Data set [7] addresses Microtubule-associated protein tau (Homo sapiens) (UniProt P10636). Put plainly: Inhibition of wild type human recombinant tau 2N4R aggregation assessed as reduction of formation rate and number of aggregates at 1 uM after 5 days using Congo Red staining. In outline: as §2
The target in data set [8] is T1, Amyloid-beta precursor protein. Put plainly: Inhibition of Amyloid beta (1 to 40) (unknown origin) aggregation assessed as amount of fibrils formation at 100 uM after 2 hrs by thioflavin T based spectrofluorimetric method. Summed up: as §1

T1 sequence (P05067 whole entry): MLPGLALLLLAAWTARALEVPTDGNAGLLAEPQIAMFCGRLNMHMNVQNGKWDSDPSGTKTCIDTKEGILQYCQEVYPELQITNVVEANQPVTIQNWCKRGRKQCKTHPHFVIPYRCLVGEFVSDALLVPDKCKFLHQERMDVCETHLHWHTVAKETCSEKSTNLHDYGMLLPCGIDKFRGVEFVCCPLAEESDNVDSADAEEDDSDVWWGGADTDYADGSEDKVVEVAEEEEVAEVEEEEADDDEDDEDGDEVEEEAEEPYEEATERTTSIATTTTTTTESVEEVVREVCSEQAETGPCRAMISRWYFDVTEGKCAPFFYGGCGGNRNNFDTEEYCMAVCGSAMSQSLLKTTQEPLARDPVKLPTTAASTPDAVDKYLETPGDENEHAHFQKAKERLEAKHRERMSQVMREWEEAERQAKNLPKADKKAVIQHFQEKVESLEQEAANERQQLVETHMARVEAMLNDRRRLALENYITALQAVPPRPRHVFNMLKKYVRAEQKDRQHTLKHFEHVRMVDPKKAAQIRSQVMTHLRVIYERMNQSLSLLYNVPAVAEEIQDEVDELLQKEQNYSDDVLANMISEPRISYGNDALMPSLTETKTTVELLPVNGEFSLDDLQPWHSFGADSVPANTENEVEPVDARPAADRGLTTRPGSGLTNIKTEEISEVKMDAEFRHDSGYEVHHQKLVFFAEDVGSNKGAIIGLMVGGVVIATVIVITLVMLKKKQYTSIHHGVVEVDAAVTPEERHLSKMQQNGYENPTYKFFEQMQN

With `CN(C)c1ccc2nc3ccc(=[N+](C)C)cc-3sc2c1`, the IC50 in data set [1] was found to be 4.5 µM.
As to `CCCOc1ccc2c(c1)N(CC)/C(=C/C=C/c1sc3ccc(OCCC)cc3[n+]1CC)S2.[I-]`, the Activity entry in data set [2] was “Non-toxic”; in data set [3], “Non-toxic”; in data set [4], “Dose-dependent effect”. The inhibition entry in data set [1] is “inactive”.
Consider `CCN1/C(=C/C=C/c2sc3ccccc3[n+]2CC)Sc2ccc(OCCCO[N+](=O)[O-])cc21.[I-]`, for which the Activity result in data set [2] was “Non-toxic”; in [3], “Non-toxic”; in data set [4], “Dose-dependent effect”; in the data set on Brain, 69.3%. Also, the values for the IC50 in [5] and in [1] were 7.7 µM and 8.1 µM, respectively. The inhibition entry in data set [6] and in data set [7] was “Active” in each case.
Regarding `CCN1/C(=C/C=C/c2sc3ccc(OCc4no[n+]([O-])c4C(N)=O)cc3[n+]2CC)Sc2ccc(OCc3no[n+]([O-])c3C(N)=O)cc21.O=S(=O)([O-])C(F)(F)F`, the Activity entry in [2] is “Non-toxic”; in data set [3], “Non-toxic”; in [4], “Dose-dependent effect”. Besides, in [8], the inhibition worked out at 17%.
Take `CCN1/C(=C/C=C/c2sc3ccccc3[n+]2CC)Sc2ccc(Oc3no[n+]([O-])c3-c3ccccc3)cc21.[I-]`: the Activity result is “Non-toxic” in data set [2], “Non-toxic” in data set [3], “Dose-dependent effect” in [4] and 90.8% with Brain. Moreover, the IC50 in data set [5] is 1.6 µM; in data set [1], 1.8 µM. Further, the inhibition entry in [6] and in data set [7] was “Active” throughout.
`CCN1/C(=C/C=C/c2sc3ccccc3[n+]2CC)Sc2ccc(OCc3no[n+]([O-])c3C(N)=O)cc21.[I-]`: the Activity entry in data set [2] is “Non-toxic”; in [3], “Non-toxic”; in data set [4], “Dose-dependent effect”. The inhibition in data set [8] was 26%.
In the case of `CCN1/C(=C/C=C/c2sc3ccc(OCCCO[N+](=O)[O-])cc3[n+]2CC)Sc2ccc(OCCCO[N+](=O)[O-])cc21.O=S(=O)([O-])C(F)(F)F`, the Activity result in [2] is “Non-toxic”; in data set [3], “Non-toxic”; in data set [4], “Dose-dependent effect”. The inhibition result in data set [6] and in data set [7] was “Active” each time. The inhibition in data set [8] is 26%.
In the case of `CCN1/C(=C/C=C/c2sc3ccccc3[n+]2CC)Sc2ccccc21.[I-]`, the Activity result was “Non-toxic” in data set [2], “Non-toxic” in data set [3] and 34.7% in the data set on Brain. The figures for the IC50 in data set [5] and in data set [1] were 3.3 µM and 3.1 µM, respectively.
As for `CCCOc1ccc2c(c1)N(CC)/C(=C/C=C/c1sc3ccccc3[n+]1CC)S2.[I-]`, the Activity result is “Non-toxic” in [2], “Non-toxic” in [3] and “Dose-dependent effect” in data set [4]. Also, the IC50 came out at 0.8 µM in [5] and 7 µM in [1].
Consider `CCN1/C(=C/C=C/c2sc3ccccc3[n+]2CC)Sc2ccc(Oc3no[n+]([O-])c3S(=O)(=O)c3ccccc3)cc21.[I-]`, for which the results for the Activity entry in [2], in data set [3] and in data set [4] were “Non-toxic”, “Non-toxic” and “Dose-dependent effect”, respectively. For the same compound, the inhibition result in data set [6] and in [7] was “Active” each time. Moreover, the IC50 in data set [1] turned out to be 21 µM.
